According to ChEMBL document CHEMBL4689842, “EUbOPEN Chemogenomics Library wave 1” (2021):

Test system: HEK-293T
Experiment: Multiplex assay against HEK293T;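 for Population Tubulin-Different-Phenotype (%): share of the cells with healthy nuclei that show this phenotype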
Type: toxicity, cell-based
Conditions: human
Outline: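 Cells stained live at seeding with Hoechst33342, BioTracker Green Microtubule Cytoskeleton Dye, MitoTracker Red and Annexin V Alexa Fluor 680 were imaged on a CQ1 microscope at 37°C and 5% CO2 after compound addition. Their classification by CellPathfinder machine-learning gating ran from Hoechst high-intensity objects versus normal cells, to healthy, pyknosed or fragmented nuclei among normal cells, to mitotic or apoptotic among pyknosed cells. Tubulin, mitochondrial-mass and membrane-permeability phenotypes are per cents of healthy-nucleus cells.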

[1] = 12 h, 1 µM, compound concentration 1 uM, replicate 1
[2] = 12 h, 1 µM, compound concentration 1 uM, replicate 2
[3] = 12 h, 10 µM, compound concentration 10 uM, replicate 1
[4] = 12 h, 10 µM, compound concentration 10 uM, replicate 2
[5] = 24 h, 1 µM, compound concentration 1 uM, replicate 1
[6] = 24 h, 1 µM, compound concentration 1 uM, replicate 2
[7] = 24 h, 10 µM, compound concentration 10 uM, replicate 1
[8] = 24 h, 10 µM, compound concentration 10 uM, replicate 2
[9] = 48 h, 1 µM, compound concentration 1 uM, replicate 1
[10] = 48 h, 1 µM, compound concentration 1 uM, replicate 2
[11] = 48 h, 10 µM, compound concentration 10 uM, replicate 1
[12] = 48 h, 10 µM, compound concentration 10 uM, replicate 2

Compound: CCOC(=O)c1c(C)[nH]c2ccc3c(c12)CN1CCc2cc(OC)ccc2C1O3 (centres undefined)
- Population Apoptotic (%) [1]: 61%
- Population Fragmented Nuclei (%) [1]: 14%
- Population Healthy Nuclei (%) [1]: 30%
- Population Hoechst High Intensity Objects (%) [1]: 14%
- Population Membrane Permeable-Phenotype (%) [1]: 1%
- Population Mitochondria Different-Phenotype (%) [1]: 100%
- Population Mitotic Cells (%) [1]: 38%
- Population Normal (%) [1]: 85%
- Population Pyknosed Nuclei (%) [1]: 54%
- Total Cell Count [1]: 228
- Population Apoptotic (%) [2]: 36%
- Population Fragmented Nuclei (%) [2]: 4%
- Population Healthy Nuclei (%) [2]: 28%
- Population Hoechst High Intensity Objects (%) [2]: 5%
- Population Membrane Permeable-Phenotype (%) [2]: 5%
- Population Mitochondria Different-Phenotype (%) [2]: 88%
- Population Mitotic Cells (%) [2]: 63%
- Population Normal (%) [2]: 94%
- Population Pyknosed Nuclei (%) [2]: 67%
- Population Tubulin-Different-Phenotype (%) [2]: 86%
- Total Cell Count [2]: 132
- Population Apoptotic (%) [3]: 90%
- Population Fragmented Nuclei (%) [3]: 12%
- Population Hoechst High Intensity Objects (%) [3]: 20%
- Population Membrane Permeable-Phenotype (%) [3]: 0%
- Population Mitochondria Different-Phenotype (%) [3]: 100%
- Population Mitotic Cells (%) [3]: 9%
- Population Normal (%) [3]: 79%
- Population Pyknosed Nuclei (%) [3]: 76%
- Population Tubulin-Different-Phenotype (%) [3]: 95%
- Total Cell Count [3]: 266
- Population Apoptotic (%) [4]: 88%
- Population Fragmented Nuclei (%) [4]: 5%
- Population Healthy Nuclei (%) [4]: 10%
- Population Hoechst High Intensity Objects (%) [4]: 12%
- Population Membrane Permeable-Phenotype (%) [4]: 7%
- Population Mitochondria Different-Phenotype (%) [4]: 92%
- Population Mitotic Cells (%) [4]: 11%
- Population Normal (%) [4]: 87%
- Population Pyknosed Nuclei (%) [4]: 83%
- Population Tubulin-Different-Phenotype (%) [4]: 92%
- Total Cell Count [4]: 156
- Population Apoptotic (%) [5]: 57%
- Population Fragmented Nuclei (%) [5]: 17%
- Population Healthy Nuclei (%) [5]: 47%
- Population Hoechst High Intensity Objects (%) [5]: 7%
- Population Membrane Permeable-Phenotype (%) [5]: 0%
- Population Mitochondria Different-Phenotype (%) [5]: 94%
- Population Mitotic Cells (%) [5]: 42%
- Population Normal (%) [5]: 92%
- Population Pyknosed Nuclei (%) [5]: 35%
- Population Tubulin-Different-Phenotype (%) [5]: 80%
- Total Cell Count [5]: 254
- Population Apoptotic (%) [6]: 48%
- Population Fragmented Nuclei (%) [6]: 3%
- Population Healthy Nuclei (%) [6]: 45%
- Population Hoechst High Intensity Objects (%) [6]: 3%
- Population Membrane Permeable-Phenotype (%) [6]: 5%
- Population Mitochondria Different-Phenotype (%) [6]: 91%
- Population Mitotic Cells (%) [6]: 51%
- Population Normal (%) [6]: 96%
- Population Pyknosed Nuclei (%) [6]: 51%
- Population Tubulin-Different-Phenotype (%) [6]: 86%
- Total Cell Count [6]: 154
- Population Apoptotic (%) [7]: 91%
- Population Fragmented Nuclei (%) [7]: 15%
- Population Healthy Nuclei (%) [7]: 8%
- Population Hoechst High Intensity Objects (%) [7]: 22%
- Population Membrane Permeable-Phenotype (%) [7]: 0%
- Population Mitochondria Different-Phenotype (%) [7]: 94%
- Population Mitotic Cells (%) [7]: 8%
- Population Normal (%) [7]: 77%
- Population Pyknosed Nuclei (%) [7]: 75%
- Population Tubulin-Different-Phenotype (%) [7]: 94%
- Total Cell Count [7]: 275
- Population Apoptotic (%) [8]: 92%
- Population Fragmented Nuclei (%) [8]: 6%
- Population Healthy Nuclei (%) [8]: 9%
- Population Hoechst High Intensity Objects (%) [8]: 16%
- Population Mitochondria Different-Phenotype (%) [8]: 92%
- Population Mitotic Cells (%) [8]: 7%
- Population Normal (%) [8]: 83%
- Population Pyknosed Nuclei (%) [8]: 84%
- Population Tubulin-Different-Phenotype (%) [8]: 92%
- Total Cell Count [8]: 158
- Population Apoptotic (%) [9]: 52%
- Population Fragmented Nuclei (%) [9]: 11%
- Population Healthy Nuclei (%) [9]: 70%
- Population Hoechst High Intensity Objects (%) [9]: 7%
- Population Membrane Permeable-Phenotype (%) [9]: 1%
- Population Mitochondria Different-Phenotype (%) [9]: 71%
- Population Mitotic Cells (%) [9]: 47%
- Population Normal (%) [9]: 92%
- Population Pyknosed Nuclei (%) [9]: 17%
- Population Tubulin-Different-Phenotype (%) [9]: 50%
- Total Cell Count [9]: 354
- Population Apoptotic (%) [10]: 36%
- Population Fragmented Nuclei (%) [10]: 6%
- Population Healthy Nuclei (%) [10]: 72%
- Population Hoechst High Intensity Objects (%) [10]: 4%
- Population Membrane Permeable-Phenotype (%) [10]: 2%
- Population Mitochondria Different-Phenotype (%) [10]: 52%
- Population Mitotic Cells (%) [10]: 63%
- Population Normal (%) [10]: 95%
- Population Pyknosed Nuclei (%) [10]: 21%
- Population Tubulin-Different-Phenotype (%) [10]: 66%
- Total Cell Count [10]: 226
- Population Apoptotic (%) [11]: 80%
- Population Fragmented Nuclei (%) [11]: 19%
- Population Healthy Nuclei (%) [11]: 22%
- Population Hoechst High Intensity Objects (%) [11]: 29%
- Population Membrane Permeable-Phenotype (%) [11]: 0%
- Population Mitochondria Different-Phenotype (%) [11]: 100%
- Population Mitotic Cells (%) [11]: 19%
- Population Normal (%) [11]: 70%
- Population Pyknosed Nuclei (%) [11]: 58%
- Population Tubulin-Different-Phenotype (%) [11]: 93%
- Total Cell Count [11]: 290
- Population Apoptotic (%) [12]: 93%
- Population Fragmented Nuclei (%) [12]: 3%
- Population Healthy Nuclei (%) [12]: 15%
- Population Hoechst High Intensity Objects (%) [12]: 14%
- Population Membrane Permeable-Phenotype (%) [12]: 5%
- Population Mitochondria Different-Phenotype (%) [12]: 95%
- Population Mitotic Cells (%) [12]: 6%
- Population Normal (%) [12]: 85%
- Population Pyknosed Nuclei (%) [12]: 80%
- Population Tubulin-Different-Phenotype (%) [12]: 100%
- Total Cell Count [12]: 148
